Results on 21 compounds are retold here after ChEMBL document CHEMBL1147708 (Bioorg Med Chem Lett, 2006).

As a reminder, the IC50 is the point on the concentration scale where inhibition reaches its midpoint. What is called bioavailability is the share of a dose that reaches the circulation, judged against a reference dose that is usually intravenous. A higher bioavailability goes with much systemic uptake. The AUC is the area under the concentration-time curve, a measure of exposure. In general, Cmax refers to the highest concentration seen after dosing. The half-life is how long it takes for the measured level to halve. Read a low half-life as rapid decline.

Targets include Cytochrome P450 3A4 (Homo sapiens, UniProt P08684); Cytochrome P450 2D6 (Homo sapiens, UniProt P10635); Cytochrome P450 2C9 (Homo sapiens, UniProt P11712).
The next series concerns the target T1, Cytochrome P450 26A1 (Homo sapiens, UniProt O43174).
T1 sequence (O43174 whole entry): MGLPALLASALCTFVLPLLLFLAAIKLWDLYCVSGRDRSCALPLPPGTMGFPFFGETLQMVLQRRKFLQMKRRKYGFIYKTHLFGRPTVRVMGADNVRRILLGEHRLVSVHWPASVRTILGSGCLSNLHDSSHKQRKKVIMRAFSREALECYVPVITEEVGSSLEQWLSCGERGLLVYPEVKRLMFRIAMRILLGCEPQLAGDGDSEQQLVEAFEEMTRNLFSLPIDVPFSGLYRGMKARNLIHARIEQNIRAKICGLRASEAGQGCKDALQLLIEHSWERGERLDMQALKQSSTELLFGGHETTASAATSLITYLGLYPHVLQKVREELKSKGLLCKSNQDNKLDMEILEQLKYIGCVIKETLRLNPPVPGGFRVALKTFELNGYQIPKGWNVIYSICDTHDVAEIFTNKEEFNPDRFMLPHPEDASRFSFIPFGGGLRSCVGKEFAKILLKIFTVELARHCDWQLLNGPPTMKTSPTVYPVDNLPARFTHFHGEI
Put plainly: Inhibition of CYP26 expressed in human T47D cell line.

A further series deals with T47D. Description: Activity against human T47D cell line. It is filed as functional.
Series [1] in a line: Bioavailability in CD1 mouse. The note with it: in vivo.
The target of a further series is T2, Cytochrome P450 1A2 (Homo sapiens, UniProt P05177).
T2 sequence (P05177 whole entry): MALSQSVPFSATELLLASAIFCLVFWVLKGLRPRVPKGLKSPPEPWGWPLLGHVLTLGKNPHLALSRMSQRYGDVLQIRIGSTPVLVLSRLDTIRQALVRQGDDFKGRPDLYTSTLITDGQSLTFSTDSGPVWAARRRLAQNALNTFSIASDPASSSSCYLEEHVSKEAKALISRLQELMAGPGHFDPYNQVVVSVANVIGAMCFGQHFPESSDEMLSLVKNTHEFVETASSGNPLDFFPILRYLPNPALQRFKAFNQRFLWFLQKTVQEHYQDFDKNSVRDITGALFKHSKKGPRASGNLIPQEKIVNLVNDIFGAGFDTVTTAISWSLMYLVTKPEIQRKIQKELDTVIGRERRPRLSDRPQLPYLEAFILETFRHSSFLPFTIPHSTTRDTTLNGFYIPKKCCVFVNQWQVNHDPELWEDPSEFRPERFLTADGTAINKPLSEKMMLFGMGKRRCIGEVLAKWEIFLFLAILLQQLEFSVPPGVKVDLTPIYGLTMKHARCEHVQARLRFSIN

The species named for series [2] is Mus musculus. The note with it: in vivo, po, 5 mg/kg.
Series [3] can be described thus: in vivo. The conditions noted are these: CD1, mouse, po, 5 mg/kg.
Series [4] can be described thus: in vivo. The conditions noted are these: CD1, mouse, iv, 1 mg/kg.
The nature of series [5]: Plasma concentration in CD1 mouse at 5 mg/kg, po after 2 hrs co-administered with 3-[6-(2-dimethylamino- 1-imidazol-1-yl-propyl)-naphthalen-2-yloxy]- 2,2-dimethyl-propionic acid at 10 mg/kg, po. It is filed as ADME, organism-based. In short, it runs like this: (§1)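 Female CD-1 mice, about six weeks old, got atRA at 5 mg/kg by gavage (0.5 mg/mL in 1.5% v/v DMSO/safflower oil, 10 mL/kg). This was given immediately before the inhibitor at 10 mg/kg orally in water for injection. Three mice per timepoint gave cardiac EDTA blood. Plasma was acetonitrile-precipitated, and atRA was read by HPLC-UV against blank mouse plasma standards. AUC came from noncompartmental analysis of median values.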

The nature of series [6]: Plasma concentration in CD1 mouse at 5 mg/kg, po after 8 hrs co-administered with 3-[6-(2-dimethylamino- 1-imidazol-1-yl-propyl)-naphthalen-2-yloxy]- 2,2-dimethyl-propionic acid at 10 mg/kg, po. In kind it is ADME, organism-based. An outline of the steps:
as §1

Series [7] relates to Mus musculus. Put plainly: AUC(0-tz) in CD1 mouse at 5 mg/kg, po co-administered with 3-[6-(2-dimethylamino- 1-imidazol-1-yl-propyl)-naphthalen-2-yloxy]- 2,2-dimethyl-propionic acid at 10 mg/kg, po. In kind it is ADME, organism-based, Plasma. The note with it: in vivo. In short, it runs like this:
as §1

Series [8] can be described thus: Plasma concentration in CD1 mouse at 5 mg/kg, po after 2 hrs co-administered with 3-[6-(2-dimethylamino- 1-imidazol-1-yl-butyl)-naphthalen-2-yloxy]- 2,2-dimethyl-propionic acid at 10 mg/kg, po. In kind it is ADME, organism-based. In short, it runs like this: as §1
The nature of series [9]: Plasma concentration in CD1 mouse at 5 mg/kg, po after 8 hrs co-administered with 3-[6-(2-dimethylamino- 1-imidazol-1-yl-butyl)-naphthalen-2-yloxy]- 2,2-dimethyl-propionic acid at 10 mg/kg, po. It is filed as ADME, organism-based. An outline of the steps: as §1
The subject of series [10] is Mus musculus. Put plainly: AUC(0-tz) in CD1 mouse at 5 mg/kg, po co-administered with 3-[6-(2-dimethylamino- 1-imidazol-1-yl-butyl)-naphthalen-2-yloxy]- 2,2-dimethyl-propionic acid at 10 mg/kg, po. It is filed as ADME, organism-based, Plasma. The note with it: in vivo. In short, it runs like this:
as §1

Series [11] in a line: Plasma concentration in CD1 mouse at 5 mg/kg, po after 2 hrs. It is filed as ADME, organism-based. The arrangement: dose 5 mg/kg, route oral. An outline of the steps: (§2)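 Female CD-1 mice, about six weeks old, got atRA by oral gavage at 10 mL/kg (5 mg/kg), from a 0.5 mg/mL solution in 1.5% v/v DMSO in safflower oil. Three mice per timepoint gave terminal cardiac blood in EDTA.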

Series [12] is described as follows: Plasma concentration in CD1 mouse at 5 mg/kg, po after 8 hrs. The arrangement: dose 5 mg/kg, route oral. In kind it is ADME, organism-based. In short, it runs like this:
as §2

Series [13] concerns Mus musculus. Description: AUC(0-tz) in CD1 mouse at 5 mg/kg, po. It is filed as ADME, organism-based, Plasma. The arrangement: dose 5 mg/kg, route oral. The note with it: in vivo. An outline of the steps:
as §2

Cytochrome P450 2C9, sequence (P11712 whole entry): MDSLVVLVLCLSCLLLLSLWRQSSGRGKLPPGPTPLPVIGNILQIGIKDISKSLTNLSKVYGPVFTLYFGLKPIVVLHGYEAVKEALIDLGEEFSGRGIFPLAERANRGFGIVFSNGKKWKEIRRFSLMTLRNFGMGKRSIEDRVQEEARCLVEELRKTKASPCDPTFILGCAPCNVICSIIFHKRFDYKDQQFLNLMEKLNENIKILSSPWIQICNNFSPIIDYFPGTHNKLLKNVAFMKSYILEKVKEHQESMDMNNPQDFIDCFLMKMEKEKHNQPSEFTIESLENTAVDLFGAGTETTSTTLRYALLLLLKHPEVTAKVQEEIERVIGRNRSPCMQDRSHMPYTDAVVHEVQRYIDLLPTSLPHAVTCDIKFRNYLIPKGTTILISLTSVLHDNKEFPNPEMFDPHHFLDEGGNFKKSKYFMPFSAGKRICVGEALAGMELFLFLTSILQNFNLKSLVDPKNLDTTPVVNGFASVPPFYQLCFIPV
Cytochrome P450 2D6, sequence (P10635 whole entry): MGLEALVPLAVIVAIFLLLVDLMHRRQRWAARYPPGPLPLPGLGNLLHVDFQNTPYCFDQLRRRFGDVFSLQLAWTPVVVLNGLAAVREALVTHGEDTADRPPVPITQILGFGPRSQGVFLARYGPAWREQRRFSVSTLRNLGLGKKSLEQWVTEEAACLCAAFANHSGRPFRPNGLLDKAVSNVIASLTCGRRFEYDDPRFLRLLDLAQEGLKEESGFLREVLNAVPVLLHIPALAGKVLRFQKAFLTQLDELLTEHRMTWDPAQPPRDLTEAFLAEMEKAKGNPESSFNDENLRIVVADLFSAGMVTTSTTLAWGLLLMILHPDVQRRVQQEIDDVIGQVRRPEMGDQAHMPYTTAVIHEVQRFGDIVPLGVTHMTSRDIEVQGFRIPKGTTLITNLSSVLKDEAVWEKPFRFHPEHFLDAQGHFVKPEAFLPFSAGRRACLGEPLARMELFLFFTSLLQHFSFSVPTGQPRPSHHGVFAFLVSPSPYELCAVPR
Cytochrome P450 3A4, sequence (P08684 whole entry): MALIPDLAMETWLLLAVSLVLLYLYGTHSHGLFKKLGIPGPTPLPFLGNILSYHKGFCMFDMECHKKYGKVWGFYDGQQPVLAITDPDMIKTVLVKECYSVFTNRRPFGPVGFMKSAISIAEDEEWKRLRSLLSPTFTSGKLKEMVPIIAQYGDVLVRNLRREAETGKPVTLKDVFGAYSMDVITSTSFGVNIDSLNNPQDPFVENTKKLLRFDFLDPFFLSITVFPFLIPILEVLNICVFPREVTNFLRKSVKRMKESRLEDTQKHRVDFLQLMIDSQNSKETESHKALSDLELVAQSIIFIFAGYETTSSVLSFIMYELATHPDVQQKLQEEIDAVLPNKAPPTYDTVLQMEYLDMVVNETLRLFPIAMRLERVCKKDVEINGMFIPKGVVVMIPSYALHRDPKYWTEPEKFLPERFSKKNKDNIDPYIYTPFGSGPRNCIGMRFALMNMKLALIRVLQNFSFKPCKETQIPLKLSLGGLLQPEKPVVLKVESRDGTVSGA

The compound `C[C@H]([C@@H](c1ccc2cc(OCC(C)(C)C(=O)O)ccc2c1)n1ccnc1)N(C)C1CCCCC1` gave an IC50 against Cytochrome P450 26A1 of 125 nM.
Take `C[C@H]([C@@H](c1ccc2cc(OCC3(C(=O)O)CCCCC3)ccc2c1)n1ccnc1)N(C)C`: the IC50 was 11.2 nM on Cytochrome P450 26A1; 8000 nM against Cytochrome P450 3A4; more than 5000 nM against Cytochrome P450 1A2; more than 5000 nM against Cytochrome P450 2D6; more than 5000 nM on Cytochrome P450 2C9. In the series with T47D, this compound showed an Activity of less than 100 nM. This compound also returned a bioavailability in series [1] of 99%. In the series filed under Mus musculus [2], this compound came in with an AUC of 17500 ng·h/mL. Besides, in the series “in vivo [3]”, the Cmax is 23 µM. In “in vivo [4]”, this compound showed a half-life of 2.46 h.
The compound `CCC(CC)(COc1ccc2cc([C@H]([C@@H](C)N(C)C)n3ccnc3)ccc2c1)C(=O)O` returned an IC50 at Cytochrome P450 26A1 of 37 nM.
On to `CC[C@H]([C@@H](c1ccc2cc(OCC(C)(C)C(=O)O)ccc2c1)n1ccnc1)N(C)C`, for which the IC50 against Cytochrome P450 26A1 was 1.3 nM; against Cytochrome P450 1A2, more than 5000 nM; against Cytochrome P450 2D6, more than 5000 nM; at Cytochrome P450 2C9 it was more than 5000 nM. For the same compound, the Activity in the series on T47D was less than 5 nM. Moreover, the bioavailability in [1] turned out to be 73%. In the series filed under Mus musculus [2], this compound gave an AUC of 5430 ng·h/mL. The concentration in “in vivo [3]” peaked (Cmax) at 6.7 µM. This compound also gave a half-life in the series “in vivo [4]” of 2.76 h.
On to `CCN(CC)[C@H](C)[C@@H](c1ccc2cc(OCC(C)(C)C(=O)O)ccc2c1)n1ccnc1`, for which the IC50 on Cytochrome P450 26A1 stood at 5 nM.
As for `C[C@H]([C@@H](c1ccc2cc(OCC3(C(=O)O)CCC3)ccc2c1)n1ccnc1)N(C)C`, the results for the IC50 at Cytochrome P450 26A1 and against Cytochrome P450 3A4 were 40 nM and 7000 nM, respectively.
Consider `CCN(C)[C@H](C)[C@@H](c1ccc2cc(OCC3(C(=O)O)CCCC3)ccc2c1)n1ccnc1`, for which the IC50 was 4.2 nM against Cytochrome P450 26A1; 2300 nM against Cytochrome P450 3A4; more than 5000 nM against Cytochrome P450 1A2; more than 5000 nM against Cytochrome P450 2D6; more than 5000 nM against Cytochrome P450 2C9. Further, the Activity in the series with T47D was less than 100 nM. This compound also showed a bioavailability in [1] of 99%. This compound came in with an AUC in the series filed under Mus musculus [2] of 18900 ng·h/mL. Also, the Cmax in “in vivo [3]” turned out to be 13 µM. Also, in the series “in vivo [4]”, the half-life is 7.1 h.
For the compound `CN(C)C[C@@H](c1ccc2cc(OCC(C)(C)C(=O)O)ccc2c1)n1ccnc1`, the IC50 at Cytochrome P450 26A1 came to 403 nM.
In turn, `CCCCN(C)[C@H](C)[C@@H](c1ccc2cc(OCC(C)(C)C(=O)O)ccc2c1)n1ccnc1` registered an IC50 against Cytochrome P450 26A1 of 60 nM.
For `CC(C)N(C)[C@H](C)[C@@H](c1ccc2cc(OCC3(C(=O)O)CCCC3)ccc2c1)n1ccnc1`, the results for the IC50 against Cytochrome P450 26A1 and at Cytochrome P450 3A4 were 1.6 nM and 800 nM, respectively.
In turn, `CC(C)N(C)[C@H](C)[C@@H](c1ccc2cc(OCC(C)(C)C(=O)O)ccc2c1)n1ccnc1` showed an IC50 against Cytochrome P450 26A1 of 3 nM.
On the same count and under the same terms, for `CN(C)C(C)(C)[C@@H](c1ccc2cc(OCC(C)(C)C(=O)O)ccc2c1)n1ccnc1` the value was 26 nM.
With `C[C@H]([C@@H](c1ccc2cc(OCC(C)(C)C(=O)O)ccc2c1)n1ccnc1)N1CCOCC1`, the values for the IC50 against Cytochrome P450 26A1 and against Cytochrome P450 3A4 were 34 nM and 2150 nM, respectively.
Compound `C[C@H]([C@@H](c1ccc2cc(OCC(C)(C)C(=O)O)ccc2c1)n1ccnc1)N1CCCC1` showed an IC50 at Cytochrome P450 26A1 of 583 nM.
On to `C[C@H]([C@@H](c1ccc2cc(OCC3(C(=O)O)CCOCC3)ccc2c1)n1ccnc1)N(C)C`, for which the IC50 at Cytochrome P450 26A1 is 46.7 nM; against Cytochrome P450 3A4, more than 20000 nM.
The corresponding values for `CCN(CC)[C@H](C)[C@@H](c1ccc2cc(OCC3(C(=O)O)CCCC3)ccc2c1)n1ccnc1` are 1.4 nM and 1010 nM.
In the case of `C[C@H]([C@@H](c1ccc2cc(OCC3(C(=O)O)CCCC3)ccc2c1)n1ccnc1)N(C)C`, the IC50 was 7.3 nM at Cytochrome P450 26A1; 8200 nM against Cytochrome P450 3A4; more than 5000 nM at Cytochrome P450 1A2; more than 5000 nM on Cytochrome P450 2D6; more than 5000 nM against Cytochrome P450 2C9. The compound further registered an Activity in the series on T47D of less than 100 nM. This compound also had a bioavailability in series [1] of 77%. For the same compound, the AUC in the series listed under Mus musculus [2] was 5800 ng·h/mL. The highest level in “in vivo [3]” (Cmax) was 5.5 µM. In the series “in vivo [4]”, this compound gave a half-life of 2.49 h.
On Cytochrome P450 26A1, `CCN(C)[C@H](C)[C@@H](c1ccc2cc(OCC(C)(C)C(=O)O)ccc2c1)n1ccnc1` gave an IC50 of 9 nM.
For `C[C@H]([C@@H](c1ccc2cc(OCC3(C(=O)O)CC3)ccc2c1)n1ccnc1)N(C)C`, the results for the IC50 at Cytochrome P450 26A1 and against Cytochrome P450 3A4 were 34.7 nM and 7500 nM, respectively.
Regarding `CC1=C(/C=C/C(C)=C/C=C/C(C)=C/C(=O)O)C(C)(C)CCC1` [TRETINOIN], the concentration at 2 h came to 6.66 µM in [5], 7.72 µM in series [8] and 5.24 µM in [11]. Moreover, the concentration at 8 h in [6] was 0.04 µM; in series [9], 2.73 µM; in [12], less than 0.01 µM. Moreover, the AUC in the series on Mus musculus [7] amounted to 6470 ng·h/mL; in the series on Mus musculus [10], 9900 ng·h/mL; in the series with Mus musculus [13] it was 1690 ng·h/mL.
With `C[C@H]([C@@H](c1ccc2cc(OCC(C)(C)C(=O)O)ccc2c1)n1ccnc1)N(C)C`, the Activity with T47D came to 125 nM.
